# Tests used:
# [1] = target: Matrix metalloproteinase-9 (Homo sapiens, UniProt P14780); assay: Inhibitory activity against human gelatinase B (Matrix metalloprotease-9)
# [2] = target: 72 kDa type IV collagenase (Homo sapiens, UniProt P08253); assay: Inhibitory activity against human gelatinase A (matrix metalloprotease-2 MMP2)
# Interstitial collagenase = target: T1, Interstitial collagenase (Homo sapiens, UniProt P03956); assay: Inhibitory activity against Matrix metalloprotease-1
# T1 sequence (P03956 whole entry): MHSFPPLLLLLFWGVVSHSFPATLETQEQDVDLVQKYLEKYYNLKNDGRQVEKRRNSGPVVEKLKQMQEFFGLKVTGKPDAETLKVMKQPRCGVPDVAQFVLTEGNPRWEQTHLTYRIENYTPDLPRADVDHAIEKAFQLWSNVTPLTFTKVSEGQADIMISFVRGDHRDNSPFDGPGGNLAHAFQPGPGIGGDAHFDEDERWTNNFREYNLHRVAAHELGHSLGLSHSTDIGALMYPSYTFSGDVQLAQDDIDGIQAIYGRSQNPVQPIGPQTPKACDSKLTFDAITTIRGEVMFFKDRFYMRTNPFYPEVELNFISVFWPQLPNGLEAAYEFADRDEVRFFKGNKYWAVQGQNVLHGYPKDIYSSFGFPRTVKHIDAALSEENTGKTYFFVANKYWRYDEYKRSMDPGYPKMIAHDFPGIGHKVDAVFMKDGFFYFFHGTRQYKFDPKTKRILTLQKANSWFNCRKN
# Outline: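 Commercial enzyme diluted in Tris/CaCl2/NaCl/Brij-35 buffer. Enzyme (about 0.2 unit/mL) and DMSO inhibitor were preincubated 30 min at room temperature with ABD-F (added as 2 mM) in 25 mM HEPES-NaOH/5 mM CaCl2, pH 7.0. Thiopeptide substrate Ac-Pro-Leu-Gly-SCH(CH2CH(CH3)2)CO-Leu-Gly-OEt (1.25 mM stock) was then added for 3 h at 37 °C. Reaction quenched with 3% acetic acid. Fluorescence read at ex 360/em 530 nm.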
# Neprilysin = target: T2, Neprilysin (Rattus norvegicus, UniProt P07861); assay: Inhibitory activity against neutral endopeptidase (NEP)
# T2 sequence (P07861 whole entry): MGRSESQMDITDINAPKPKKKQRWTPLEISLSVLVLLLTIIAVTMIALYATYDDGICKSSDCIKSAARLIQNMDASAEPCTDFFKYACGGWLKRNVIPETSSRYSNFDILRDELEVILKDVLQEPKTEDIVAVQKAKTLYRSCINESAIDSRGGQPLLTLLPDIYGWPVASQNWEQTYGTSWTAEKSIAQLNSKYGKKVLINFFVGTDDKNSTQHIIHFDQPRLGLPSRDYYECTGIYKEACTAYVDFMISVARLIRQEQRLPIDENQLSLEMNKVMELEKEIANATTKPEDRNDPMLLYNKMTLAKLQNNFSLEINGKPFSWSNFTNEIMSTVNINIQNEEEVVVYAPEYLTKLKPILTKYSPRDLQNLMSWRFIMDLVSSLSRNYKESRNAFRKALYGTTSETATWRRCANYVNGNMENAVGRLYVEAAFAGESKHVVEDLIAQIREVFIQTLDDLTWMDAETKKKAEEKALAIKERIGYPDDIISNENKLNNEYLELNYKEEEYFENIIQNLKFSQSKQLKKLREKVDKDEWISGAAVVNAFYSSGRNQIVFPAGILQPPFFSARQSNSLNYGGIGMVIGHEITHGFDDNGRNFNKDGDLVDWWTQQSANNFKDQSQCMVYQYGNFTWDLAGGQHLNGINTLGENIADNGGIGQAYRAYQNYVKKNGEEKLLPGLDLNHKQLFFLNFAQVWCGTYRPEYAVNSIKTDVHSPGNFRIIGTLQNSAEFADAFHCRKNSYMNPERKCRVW
# [3] = target: T3, Endothelin-converting enzyme 1 (Homo sapiens, UniProt P42892); assay: Inhibitory activity against Endothelin-converting enzyme (ECE)
# T3 sequence (P42892 whole entry): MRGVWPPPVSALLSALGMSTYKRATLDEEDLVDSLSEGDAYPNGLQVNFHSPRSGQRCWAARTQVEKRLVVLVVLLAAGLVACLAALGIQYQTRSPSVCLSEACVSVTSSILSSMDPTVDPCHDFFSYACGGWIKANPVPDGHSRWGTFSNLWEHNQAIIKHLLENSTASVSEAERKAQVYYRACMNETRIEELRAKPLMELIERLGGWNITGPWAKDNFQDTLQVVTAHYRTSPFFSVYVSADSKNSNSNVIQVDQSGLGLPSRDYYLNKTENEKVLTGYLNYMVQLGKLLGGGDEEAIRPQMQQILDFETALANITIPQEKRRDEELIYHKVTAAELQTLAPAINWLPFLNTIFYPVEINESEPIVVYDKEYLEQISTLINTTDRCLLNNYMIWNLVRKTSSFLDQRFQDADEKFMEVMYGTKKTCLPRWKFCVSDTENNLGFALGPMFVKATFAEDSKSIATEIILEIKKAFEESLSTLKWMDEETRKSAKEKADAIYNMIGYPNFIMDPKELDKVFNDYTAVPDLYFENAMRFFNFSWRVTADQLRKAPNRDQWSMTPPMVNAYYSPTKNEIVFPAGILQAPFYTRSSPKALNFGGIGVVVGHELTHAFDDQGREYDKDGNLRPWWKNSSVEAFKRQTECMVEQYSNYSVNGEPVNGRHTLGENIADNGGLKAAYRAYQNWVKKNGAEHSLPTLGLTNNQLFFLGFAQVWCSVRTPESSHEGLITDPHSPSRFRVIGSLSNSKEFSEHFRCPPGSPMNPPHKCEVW
# [4] = target: Angiotensin-converting enzyme (Homo sapiens, UniProt P12821); assay: Inhibitory activity against Angiotensin I converting enzyme
# Angiotensin-converting enzyme, sequence (P12821 whole entry): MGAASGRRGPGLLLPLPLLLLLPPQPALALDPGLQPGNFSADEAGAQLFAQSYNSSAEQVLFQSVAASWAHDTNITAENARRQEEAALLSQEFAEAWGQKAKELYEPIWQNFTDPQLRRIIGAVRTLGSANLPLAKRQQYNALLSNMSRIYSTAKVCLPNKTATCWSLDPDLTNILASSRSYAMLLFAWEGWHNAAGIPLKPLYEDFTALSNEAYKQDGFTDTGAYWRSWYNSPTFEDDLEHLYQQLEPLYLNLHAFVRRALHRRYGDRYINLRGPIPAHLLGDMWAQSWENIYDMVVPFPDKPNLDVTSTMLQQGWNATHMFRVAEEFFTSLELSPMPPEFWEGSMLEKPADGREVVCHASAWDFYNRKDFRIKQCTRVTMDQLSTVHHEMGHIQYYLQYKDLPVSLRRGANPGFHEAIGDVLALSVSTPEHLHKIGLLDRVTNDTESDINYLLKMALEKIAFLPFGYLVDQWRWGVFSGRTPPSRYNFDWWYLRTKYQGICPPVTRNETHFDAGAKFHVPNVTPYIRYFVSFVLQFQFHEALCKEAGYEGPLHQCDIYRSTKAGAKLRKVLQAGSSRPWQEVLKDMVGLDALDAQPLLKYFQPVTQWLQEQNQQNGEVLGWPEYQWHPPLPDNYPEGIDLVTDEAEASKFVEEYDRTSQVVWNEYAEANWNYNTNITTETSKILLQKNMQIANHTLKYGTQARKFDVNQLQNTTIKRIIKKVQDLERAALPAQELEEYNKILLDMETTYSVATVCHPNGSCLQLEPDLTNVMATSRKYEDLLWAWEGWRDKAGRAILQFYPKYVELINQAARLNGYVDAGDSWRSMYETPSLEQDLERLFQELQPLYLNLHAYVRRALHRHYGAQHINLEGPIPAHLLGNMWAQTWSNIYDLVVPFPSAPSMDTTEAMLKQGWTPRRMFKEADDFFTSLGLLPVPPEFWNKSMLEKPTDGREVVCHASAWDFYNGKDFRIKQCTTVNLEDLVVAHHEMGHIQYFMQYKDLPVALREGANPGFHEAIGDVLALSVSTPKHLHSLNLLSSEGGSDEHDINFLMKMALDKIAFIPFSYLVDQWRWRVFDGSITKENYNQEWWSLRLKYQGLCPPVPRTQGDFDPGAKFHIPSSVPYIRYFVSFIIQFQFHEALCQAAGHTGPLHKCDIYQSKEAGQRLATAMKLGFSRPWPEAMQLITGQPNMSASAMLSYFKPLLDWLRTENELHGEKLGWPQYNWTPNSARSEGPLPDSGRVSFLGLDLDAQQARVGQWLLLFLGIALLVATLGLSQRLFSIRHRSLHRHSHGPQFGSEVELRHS
# Stromelysin-1 = Stromelysin-1 (Homo sapiens, UniProt P08254); assay: Inhibitory activity against Matrix metalloprotease-3
# Stromelysin-1, sequence (P08254 whole entry): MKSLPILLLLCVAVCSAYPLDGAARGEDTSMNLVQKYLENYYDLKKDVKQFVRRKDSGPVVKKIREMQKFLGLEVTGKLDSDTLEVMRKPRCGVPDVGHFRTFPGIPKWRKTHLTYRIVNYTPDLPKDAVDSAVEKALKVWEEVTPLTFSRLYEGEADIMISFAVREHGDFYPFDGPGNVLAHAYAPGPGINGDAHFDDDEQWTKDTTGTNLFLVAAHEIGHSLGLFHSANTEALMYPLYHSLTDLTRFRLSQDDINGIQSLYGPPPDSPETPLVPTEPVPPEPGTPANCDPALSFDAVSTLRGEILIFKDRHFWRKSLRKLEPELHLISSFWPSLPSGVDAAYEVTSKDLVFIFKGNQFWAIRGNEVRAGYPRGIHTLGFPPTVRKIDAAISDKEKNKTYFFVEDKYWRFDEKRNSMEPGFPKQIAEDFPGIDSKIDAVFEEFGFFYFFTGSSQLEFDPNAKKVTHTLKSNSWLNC
# Outline: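 Enzyme and DMSO inhibitor were preincubated 30 min at room temperature in 50 mM Tris-Cl/10 mM CaCl2/0.2 M NaCl/0.02% NaN3/0.05% Brij-35, pH 7.5. Substrate MOAc-Arg-Pro-Lys-Pro-Val-Glu-Nva-Trp-Arg-Lys(Dnp)NH2 (added as 25 μM solution) then reacted 90 min.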
# Matrilysin = target: T4, Matrilysin (Homo sapiens, UniProt P09237); assay: Inhibitory activity against Matrix metalloprotease-7
# T4 sequence (P09237 whole entry): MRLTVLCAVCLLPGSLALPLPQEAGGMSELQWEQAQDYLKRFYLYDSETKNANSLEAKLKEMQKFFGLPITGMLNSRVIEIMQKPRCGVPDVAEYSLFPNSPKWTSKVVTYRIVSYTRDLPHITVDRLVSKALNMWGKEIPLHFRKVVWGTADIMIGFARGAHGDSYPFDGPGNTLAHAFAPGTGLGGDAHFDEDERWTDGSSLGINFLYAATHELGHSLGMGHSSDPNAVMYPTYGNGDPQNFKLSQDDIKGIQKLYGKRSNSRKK
# [5] = Maximum plasma concentration (Cmax) after p.o. administration of 200 mg/kg in mice; type: ADME, organism-based; design: dose 200 mg/kg, route oral; details: mouse, po
# Outline: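 Single 200 mg/kg oral dose in mice, given in 0.5% methyl cellulose. Blood drawn at various time points. Plasma drug extracted with CH3CN and quantified by reverse-phase C18 HPLC using a CH3CN gradient with 0.1% TFA. Peak plasma level taken as Cmax.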
# [6] = target: T3, Endothelin-converting enzyme 1; assay: Inhibitory activity against endothelin converting enzyme (ECE)
# 72 kDa type IV collagenase, sequence (P08253 whole entry): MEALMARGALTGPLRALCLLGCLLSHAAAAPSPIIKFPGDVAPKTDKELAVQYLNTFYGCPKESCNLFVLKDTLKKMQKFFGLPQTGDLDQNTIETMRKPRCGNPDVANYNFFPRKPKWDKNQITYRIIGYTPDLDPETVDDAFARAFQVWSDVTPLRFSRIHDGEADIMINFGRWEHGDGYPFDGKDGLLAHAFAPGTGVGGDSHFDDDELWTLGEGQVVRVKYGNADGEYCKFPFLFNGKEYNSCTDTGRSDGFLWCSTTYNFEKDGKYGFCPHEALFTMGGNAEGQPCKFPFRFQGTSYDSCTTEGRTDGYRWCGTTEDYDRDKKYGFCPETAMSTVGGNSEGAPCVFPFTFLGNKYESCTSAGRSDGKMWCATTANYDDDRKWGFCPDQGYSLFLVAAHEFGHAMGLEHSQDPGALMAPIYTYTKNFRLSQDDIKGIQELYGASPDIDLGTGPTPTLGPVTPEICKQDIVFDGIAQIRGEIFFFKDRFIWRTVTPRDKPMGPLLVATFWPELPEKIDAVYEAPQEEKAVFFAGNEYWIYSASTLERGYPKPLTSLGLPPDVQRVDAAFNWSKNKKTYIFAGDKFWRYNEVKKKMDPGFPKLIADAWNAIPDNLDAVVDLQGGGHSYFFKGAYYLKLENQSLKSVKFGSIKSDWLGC
# Matrix metalloproteinase-9, sequence (P14780 whole entry): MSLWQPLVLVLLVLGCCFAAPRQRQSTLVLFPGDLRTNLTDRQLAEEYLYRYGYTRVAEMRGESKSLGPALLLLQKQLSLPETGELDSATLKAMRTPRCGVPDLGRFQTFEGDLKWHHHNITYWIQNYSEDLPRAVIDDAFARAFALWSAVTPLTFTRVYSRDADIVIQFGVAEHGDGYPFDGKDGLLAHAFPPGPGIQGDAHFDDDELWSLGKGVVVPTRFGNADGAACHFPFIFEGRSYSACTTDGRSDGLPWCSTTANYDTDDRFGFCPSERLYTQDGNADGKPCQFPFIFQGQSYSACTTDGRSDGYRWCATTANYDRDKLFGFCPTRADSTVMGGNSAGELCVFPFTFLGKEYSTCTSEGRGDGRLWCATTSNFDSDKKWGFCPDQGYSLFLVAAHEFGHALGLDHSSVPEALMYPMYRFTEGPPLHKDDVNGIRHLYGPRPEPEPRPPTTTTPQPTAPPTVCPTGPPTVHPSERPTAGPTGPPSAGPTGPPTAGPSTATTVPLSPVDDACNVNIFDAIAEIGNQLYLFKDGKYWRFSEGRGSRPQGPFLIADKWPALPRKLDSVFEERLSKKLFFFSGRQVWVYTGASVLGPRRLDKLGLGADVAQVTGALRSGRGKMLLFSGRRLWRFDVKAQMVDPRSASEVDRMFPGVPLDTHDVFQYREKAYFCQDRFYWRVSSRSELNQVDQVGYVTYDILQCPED
Compound,IC50 [1],IC50 [2],IC50 (Interstitial collagenase),IC50 (Neprilysin),IC50 [3],IC50 [4],IC50 (Stromelysin-1),IC50 (Matrilysin),Cmax [5],IC50 [6]
O=C(O)[C@@H](Cc1c[nH]c2ccccc12)NS(=O)(=O)c1ccc(-c2nnn(-c3ccccc3)n2)cc1,32 nM,19 nM,> 1000 nM,> 1000 nM,> 1000 nM,> 1000 nM,> 1000 nM,> 1000 nM,–,–
CSc1ccc(-c2ccc(S(=O)(=O)N[C@@H](C(=O)O)C(C)C)cc2)cc1,40 nM,23 nM,> 1000 nM,> 1000 nM,–,> 1000 nM,> 1000 nM,> 1000 nM,189 µM,> 1000 nM
Cc1ccc(-c2ccc(S(=O)(=O)N[C@H](Cc3c[nH]c4ccccc34)C(=O)O)s2)cc1,61 nM,10 nM,> 1000 nM,> 1000 nM,> 1000 nM,> 1000 nM,> 1000 nM,> 1000 nM,252 µM,–
O=C(Nc1ccc(S(=O)(=O)N[C@H](Cc2c[nH]c3ccccc23)C(=O)O)cc1)c1ccc(Br)cc1,–,2.6 nM,> 1000 nM,> 1000 nM,–,> 1000 nM,> 1000 nM,> 1000 nM,0.2 µM,> 1000 nM
CSc1ccc(-n2nnc(-c3ccc(S(=O)(=O)N[C@@H](C(=O)O)C(C)C)cc3)n2)cc1,–,13 nM,> 1000 nM,> 1000 nM,–,> 1000 nM,> 1000 nM,> 1000 nM,47.7 µM,> 1000 nM
Cc1ccc(C#Cc2ccc(S(=O)(=O)N[C@H](Cc3c[nH]c4ccccc34)C(=O)O)s2)cc1 [S-3304],23 nM,–,> 1000 nM,> 1000 nM,–,> 1000 nM,> 1000 nM,> 1000 nM,204 µM,> 1000 nM

# — ChEMBL document CHEMBL1131478 (J Med Chem, 1998)
